# pIC50: −log10 of the molar value. Calls of active or inactive are those of the source. The rule behind the calls is not given here.
# Tests used:
# [1] = target: T1, Protein cereblon/Histone-lysine N-methyltransferase EZH2 (Homo sapiens) (UniProt Q15910+Q96SW2); assay: PROTAC activity at CRBN E3 ligase/EZH2 in PRC2 complex in human A2780 cells assessed as induction of SUZ12 degradation by measuring reduction in SUZ12 protein level at 1 uM incubated for 48 hrs by Western blot analysis; format: cell-based
# T1 sequence (Q15910 whole entry, looked up): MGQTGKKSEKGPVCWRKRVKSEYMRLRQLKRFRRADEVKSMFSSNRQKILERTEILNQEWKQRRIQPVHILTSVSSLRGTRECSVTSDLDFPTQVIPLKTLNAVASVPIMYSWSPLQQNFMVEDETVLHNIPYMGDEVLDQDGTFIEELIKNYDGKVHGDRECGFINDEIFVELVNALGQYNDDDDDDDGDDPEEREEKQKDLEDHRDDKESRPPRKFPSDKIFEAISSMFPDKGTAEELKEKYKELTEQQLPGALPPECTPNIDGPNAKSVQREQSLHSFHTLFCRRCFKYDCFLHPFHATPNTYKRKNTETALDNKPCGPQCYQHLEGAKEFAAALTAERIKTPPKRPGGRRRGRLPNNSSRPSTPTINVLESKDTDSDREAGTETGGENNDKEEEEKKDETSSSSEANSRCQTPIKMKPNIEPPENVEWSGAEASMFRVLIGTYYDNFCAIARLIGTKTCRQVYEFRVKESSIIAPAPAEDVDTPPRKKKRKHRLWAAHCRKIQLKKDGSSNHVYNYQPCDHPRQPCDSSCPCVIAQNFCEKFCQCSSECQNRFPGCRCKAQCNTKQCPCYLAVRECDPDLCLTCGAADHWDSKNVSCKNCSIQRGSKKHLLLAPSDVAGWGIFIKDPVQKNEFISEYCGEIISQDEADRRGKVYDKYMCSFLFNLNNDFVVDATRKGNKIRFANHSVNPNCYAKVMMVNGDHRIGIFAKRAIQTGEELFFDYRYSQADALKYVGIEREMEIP
# T1 sequence (Q96SW2 whole entry, looked up): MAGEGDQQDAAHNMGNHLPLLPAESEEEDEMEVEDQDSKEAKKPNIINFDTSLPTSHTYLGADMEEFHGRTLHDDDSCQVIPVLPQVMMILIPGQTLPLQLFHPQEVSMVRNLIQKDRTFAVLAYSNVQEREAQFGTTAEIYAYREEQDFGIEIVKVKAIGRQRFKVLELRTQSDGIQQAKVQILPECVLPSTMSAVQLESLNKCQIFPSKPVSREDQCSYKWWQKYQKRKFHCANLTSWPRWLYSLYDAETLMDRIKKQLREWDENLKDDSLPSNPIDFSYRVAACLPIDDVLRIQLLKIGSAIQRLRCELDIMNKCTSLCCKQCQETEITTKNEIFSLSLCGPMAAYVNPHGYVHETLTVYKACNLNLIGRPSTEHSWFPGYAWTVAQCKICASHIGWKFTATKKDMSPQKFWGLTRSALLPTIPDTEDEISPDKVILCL
# Outline: (§1)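 Cancer cell lines exposed to 1 μM compound for 48 h. Lysates immunoblotted (SDS-PAGE, nitrocellulose, 5% milk block, primary antibody overnight at 4 °C) for EZH2, SUZ12, EED, RbAp48 and H3K27me3. Bands quantified by densitometry and normalized to GAPDH.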
# [2] = target: T1, Protein cereblon/Histone-lysine N-methyltransferase EZH2 (Homo sapiens); assay: PROTAC activity at CRBN E3 ligase/EZH2 in PRC2 complex in human WSUDLCL2 cells assessed as induction of RbAp48 degradation by measuring reduction in RbAp48 protein level at 1 uM measured after 48 to 72 hrs by Western blot analysis; format: cell-based; settings: time 48-72 hrs
# [3] = target: T1, Protein cereblon/Histone-lysine N-methyltransferase EZH2 (Homo sapiens); assay: PROTAC activity at CRBN E3 ligase/EZH2 in PRC2 complex in human SU-DHL-6 cells assessed as induction of EZH2 degradation by measuring reduction in EZH2 protein level at 1 uM incubated for 48 hrs by Western blot analysis; format: cell-based
# Outline: (§2)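 Cells cultured in DMEM or RPMI 1640 with 10% FBS and 1% penicillin-streptomycin, 37 °C, 5% CO2; exposed to 1 μM compound for 48 h. Lysates run on SDS-PAGE and transferred to nitrocellulose. Blocked 2 h in 5% skim milk, primary antibody overnight at 4 °C, then secondary antibody. Chemiluminescent detection of PRC2 subunits and H3K27me3.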
# [4] = target: T1, Protein cereblon/Histone-lysine N-methyltransferase EZH2 (Homo sapiens); assay: PROTAC activity at CRBN E3 ligase/EZH2 in PRC2 complex in human DU-145 cells assessed as induction of RbAp48 degradation by measuring reduction in RbAp48 protein level at 1 uM incubated for 48 hrs by Western blot analysis; format: cell-based; outline: as §1
# [5] = target: T2, Histone-lysine N-methyltransferase EZH1 (Homo sapiens, UniProt Q92800); assay: Inhibition of recombinant full length human N-terminal FLAG-tagged EZH1 in PRC2 complex expressed in baculovirus system using SAM as substrate preincubated for 15 mins followed by substrate addition and measured after 60 mins by AlphaLISA immunodetection assay
# T2 sequence (Q92800 whole entry): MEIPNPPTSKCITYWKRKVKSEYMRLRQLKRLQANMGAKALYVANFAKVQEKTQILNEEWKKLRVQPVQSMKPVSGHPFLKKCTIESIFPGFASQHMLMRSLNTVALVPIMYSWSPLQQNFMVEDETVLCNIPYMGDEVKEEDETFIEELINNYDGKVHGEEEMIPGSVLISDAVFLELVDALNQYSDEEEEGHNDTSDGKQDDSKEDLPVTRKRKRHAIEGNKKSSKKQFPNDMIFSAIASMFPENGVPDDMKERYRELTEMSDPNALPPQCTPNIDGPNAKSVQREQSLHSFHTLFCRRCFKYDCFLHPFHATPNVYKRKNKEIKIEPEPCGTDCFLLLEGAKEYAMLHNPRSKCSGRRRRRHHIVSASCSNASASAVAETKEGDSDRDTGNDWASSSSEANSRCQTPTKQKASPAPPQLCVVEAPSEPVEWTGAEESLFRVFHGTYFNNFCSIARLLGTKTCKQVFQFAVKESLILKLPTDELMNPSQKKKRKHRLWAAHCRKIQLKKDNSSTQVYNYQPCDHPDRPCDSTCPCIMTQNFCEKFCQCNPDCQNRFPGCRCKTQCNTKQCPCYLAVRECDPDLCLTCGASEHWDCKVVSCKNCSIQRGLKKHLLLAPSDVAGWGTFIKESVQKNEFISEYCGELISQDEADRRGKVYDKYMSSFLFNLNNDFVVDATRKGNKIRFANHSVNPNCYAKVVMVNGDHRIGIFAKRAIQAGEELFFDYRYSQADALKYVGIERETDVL
# [6] = target: T1, Protein cereblon/Histone-lysine N-methyltransferase EZH2 (Homo sapiens); assay: PROTAC activity at CRBN E3 ligase/EZH2 in PRC2 complex in human A2780 cells assessed as induction of RbAp48 degradation by measuring reduction in RbAp48 protein level at 1 uM incubated for 48 hrs by Western blot analysis; format: cell-based; outline: as §1
# [7] = target: T1, Protein cereblon/Histone-lysine N-methyltransferase EZH2 (Homo sapiens); assay: PROTAC activity at CRBN E3 ligase/EZH2 in PRC2 complex in human DU-145 cells assessed as reduction in H3K27me3 level at 1 uM incubated for 48 hrs by Western blot analysis; format: cell-based; outline: as §1
# NCI-H1299 = assay: Antiproliferative activity against human NCI-H1299 cells harboring SWI/SNF mutant assessed as inhibition of cell growth at 10 uM treated for 9 days by optical microscopic analysis; format: functional, cell-based; settings: time 9.0 day
# Outline: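 Cells seeded at 5 × 10³ per well, grown 24 h, then exposed to compound at 10 μM for 9 days with medium refreshed. Cells were photographed and counted on days 1, 3, 5, 7 and 9. For lines 1-2, EZH2-targeting or control shRNA was induced in the cells. Mean SD of three independent experiments; t-test against control.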
# [8] = target: T1, Protein cereblon/Histone-lysine N-methyltransferase EZH2 (Homo sapiens); assay: PROTAC activity at CRBN E3 ligase/EZH2 in PRC2 complex in human WSUDLCL2 cells assessed as increase in SUZ12 ubiquitination at 1 uM measured after 48 hrs by co-immunoprecipitation assay; format: cell-based
# Outline: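 WSU-DLCL-2 cells treated with 1 μM compound for 48 h and lysed in RIPA buffer. Lysates incubated with antibodies overnight at 4 °C, then 3 h with Protein G agarose beads at 4 °C. Proteins eluted in IP buffer and ubiquitination of the target probed by immunoblot.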
# [9] = target: T1, Protein cereblon/Histone-lysine N-methyltransferase EZH2 (Homo sapiens); assay: PROTAC activity at CRBN E3 ligase/EZH2 in PRC2 complex in human WSUDLCL2 cells assessed as induction of SUZ12 degradation by measuring reduction in SUZ12 protein level at 1 uM measured after 48 to 72 hrs by Western blot analysis; format: cell-based; settings: time 48-72 hrs
# [10] = target: T1, Protein cereblon/Histone-lysine N-methyltransferase EZH2 (Homo sapiens); assay: PROTAC activity at CRBN E3 ligase/EZH2 in PRC2 complex in human SK-OV-3 cells assessed as induction of RpAb48 degradation by measuring reduction in RpAb48 protein level at 1 uM incubated for 48 hrs by Western blot analysis; format: cell-based; outline: as §2
# [11] = target: T1, Protein cereblon/Histone-lysine N-methyltransferase EZH2 (Homo sapiens); assay: PROTAC activity at CRBN E3 ligase/EZH2 in PRC2 complex in human WSUDLCL2 cells assessed as effect on RbAp48 mRNA expression at 1 uM incubated for 48 hrs by RT-qPCR analysis; format: cell-based
# Outline: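 WSU-DLCL-2 cells treated 48 h with 1 μM compound. Total RNA extracted with Trizol and reverse-transcribed. SYBR qPCR run as 95 °C 30 s, then 40 cycles of 95 °C 6 s and 60 °C 20 s. PRC2 subunit mRNA normalized to the DMSO-treated group; mean SD, t-test.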
smiles,measurement,setting,value
CCN(c1cc(-c2ccc(CN3CCN(CCCCCCCOc4cccc5c4C(=O)N(C4CCC(=O)NC4=O)C5=O)CC3)cc2)cc(C(=O)NCc2c(C)cc(C)[nH]c2=O)c1C)C1CCOCC1 (configuration not stated),Activity,[1],Active
same,Activity,[2],Active
same,Activity,[3],Active
same,Activity,[4],Active
same,pIC50,[5],6.75
same,Activity,[6],Active
same,Activity,[7],Active
same,Activity,NCI-H1299,Active
same,Activity,[8],Active
same,Activity,[9],Active
same,Activity,[10],Active
same,Activity,[11],inactive
